Assay [1] in a line: RPL19A-GFP modulators, yeast TOR pathway, confirmation, cell-based, S. cerevisiae, flow cytometry, cherry picks, mother/daughter gates (AID 2270;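 active = GFP response below 50% of the DMSO control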). Conditions: S. cerevisiae RPL19A-GFP strain, 3 h, at 10 µM, stronger effect = lower value, 100 = same GFP as DMSO wells.
A short description of assay [2]: LAP4-GFP expression modulators in yeast, confirmation, cell-based, cherry picks, flow cytometry, mother/daughter gates (AID 2271;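 active = GFP response above 150% of the DMSO control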;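 also: ratio of sample to DMSO plate mean so 100% equals DMSO level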). To be noted: S. cerevisiae LAP4-GFP strain, 3 h, at 10 µM, stronger effect = higher value, 100 means same as DMSO control. The method, boiled down: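 System – GFP-fusion yeast strain · Amount – 0.2 OD600 cells · Buffer or medium – SC growth medium · Dosing – single test-compound dose, 10 µM final · Schedule – 3 h treatment at 30 °C with rotation · Detection – GFP by flow cytometry · Read-out – per-gate (all, mother, daughter) GFP response vs DMSO · Benchmarks – positive rapamycin (400 ng/mL), negative DMSO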

Assay [3] is described as follows: modulators of MEP2-GFP levels in yeast, confirmation, S. cerevisiae, flow cytometry GFP, cherry picks (AID 2272;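 active = GFP response above 150% of the DMSO control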;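 also: ratio of well signal to plate DMSO mean so 100% equals DMSO level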). To be noted: S. cerevisiae MEP2-GFP strain, 3 h, at 10 µM, stronger effect = higher value. (In general: A flow cytometer gives signals particle by particle.)
The nature of assay [4]: AGP1-GFP expression modulators, hit retest, confirmation, cell-based, flow cytometry, S. cerevisiae, cherry picks (AID 2273).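 Also: median GFP channel fluorescence over the whole cell population gate.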 Conditions: S. cerevisiae AGP1-GFP strain, 3 h, at 10 µM.
Assay [5] is described as follows: modulators of CIT2-GFP expression in yeast, confirmation, S. cerevisiae, GFP fusion, cherry picks, mother/daughter gates (AID 2274). To be noted: S. cerevisiae CIT2-GFP strain, flow cytometry, 3 h, at 10 µM, stronger effect = higher value.
[6] abbreviates: measured here: daughter cell gate.
Setting [7] is: measured here: mother cell gate.
Setting [8] is: measured here: daughter cell gate response.
Setting [9] is: measured here: mother cell gate response.

Active and inactive are the calls of the source.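 The calls were made as follows, unless noted: active = GFP response above 150% of the DMSO level; inconclusive = fewer than 70 events counted for a yeast strain; inactive = the rest.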

On to `CCc1noc(C)c1C(=O)Nc1nc(-c2ccc(Cl)cc2Cl)c(C)s1`, for which the GFP response vs DMSO in assay [1] was 98.8% (inactive); in assay [1] (setting [6]) it was 99.1%; in assay [1] (setting [7]), 98.8%; in assay [3], 99.5% (inactive). The GFP response relative to DMSO in assay [2] is 98.8% (inactive); in assay [2] (setting [8]), 99.3%; in assay [2] (setting [9]), 97.5%. Further, the GFP response, % of DMSO in assay [4] is 102% (inactive); in assay [5], 96.4% (inactive); in assay [5] (setting [6]), 96.4%; in assay [5] (setting [7]), 94.5%.

Consider `O=C(Oc1oc(-c2ccco2)nc1C=Nc1ccccc1)c1ccco1`, for which the GFP response vs DMSO is 104% (inactive) in assay [1], 106% in assay [1] (setting [6]), 102% in assay [1] (setting [7]) and 107% (inactive) in assay [3]. Further, the GFP response relative to DMSO in assay [2] was 160% (active); in assay [2] (setting [8]), 147%; in assay [2] (setting [9]) it was 175%. The GFP response, % of DMSO in assay [4] was 91.2% (inactive); in assay [5], 104% (inactive); in assay [5] (setting [6]), 108%; in assay [5] (setting [7]), 101%.

Regarding `O=C(Nc1ccc(NC(=O)c2cc3ccccc3o2)cc1)c1ccc2c(c1)OCCO2`, the GFP response vs DMSO in assay [1] was 103% (inactive); in assay [1] (setting [6]), 101%; in assay [1] (setting [7]), 102%; in assay [3], 103% (inactive). Further, the GFP response relative to DMSO is 97% (inactive) in assay [2], 95.9% in assay [2] (setting [8]) and 97.3% in assay [2] (setting [9]). The GFP response, % of DMSO in assay [4] is 98.6% (inactive); in assay [5], 105% (inactive); in assay [5] (setting [6]), 99.2%; in assay [5] (setting [7]) it was 107%.

In the case of `CCOc1ccccc1N1CCN(C(=O)c2cccc(-c3ccc(O)cc3)c2)CC1`, the GFP response vs DMSO in assay [1] was 97% (inactive); in assay [1] (setting [6]), 96.7%; in assay [1] (setting [7]) it was 97.3%; in assay [3], 102% (inactive). For the same compound, the GFP response relative to DMSO in assay [2] was 98.7% (inactive); in assay [2] (setting [8]) it was 95.6%; in assay [2] (setting [9]) it was 102%. For the same compound, the GFP response, % of DMSO was 92.4% (inactive) in assay [4], 96.5% (inactive) in assay [5], 94.8% in assay [5] (setting [6]) and 94.4% in assay [5] (setting [7]).

For `Cc1nn(Cc2c(Cl)cccc2Cl)c(C)c1NC(=O)c1sc2ccccc2c1Cl`, the GFP response vs DMSO in assay [1] is 94.8% (inactive); in assay [1] (setting [6]), 95.7%; in assay [1] (setting [7]) it was 95.8%; in assay [3], 99.5% (inactive). Besides, the GFP response relative to DMSO in assay [2] was 95.3% (inactive); in assay [2] (setting [8]), 93.6%; in assay [2] (setting [9]), 98.5%. Also, the GFP response, % of DMSO in assay [4] was 108% (inactive); in assay [5], 104% (inactive); in assay [5] (setting [6]), 100%; in assay [5] (setting [7]) it was 106%.

With `CC1(C)CCN2CCC(C)(C)c3c(O)ccc1c32`, the GFP response vs DMSO in assay [1] was 105% (inactive); in assay [1] (setting [6]), 105%; in assay [1] (setting [7]) it was 107%; in assay [3], 139% (inactive). Also, the GFP response relative to DMSO is 115% (inactive) in assay [2], 123% in assay [2] (setting [8]) and 115% in assay [2] (setting [9]). Also, the GFP response, % of DMSO in assay [4] was 101% (inactive); in assay [5], 121% (inactive); in assay [5] (setting [6]), 123%; in assay [5] (setting [7]), 119%.

Regarding `O=C1C(=O)N(Cc2ccccc2)C(c2cccc(O)c2)/C1=C(\O)c1ccc2c(c1)OCCO2` (stereo unspecified), the GFP response vs DMSO was 100% (inactive) in assay [1], 100% in assay [1] (setting [6]), 100% in assay [1] (setting [7]) and 100% (inactive) in assay [3]. Besides, the values for the GFP response relative to DMSO in assay [2], in assay [2] (setting [8]) and in assay [2] (setting [9]) were 95% (inactive), 95.6% and 98.3%, respectively. In addition, the GFP response, % of DMSO in assay [4] is 95.2% (inactive); in assay [5] it was 108% (inactive); in assay [5] (setting [6]), 106%; in assay [5] (setting [7]), 109%.

Regarding `N#Cc1cc(Sc2ccccn2)c([N+](=O)[O-])cc1C#N`, the GFP response vs DMSO is 107% (inactive) in assay [1], 110% in assay [1] (setting [6]), 106% in assay [1] (setting [7]) and 143% (inactive) in assay [3]. The GFP response relative to DMSO in assay [2] is 121% (inactive); in assay [2] (setting [8]), 123%; in assay [2] (setting [9]), 118%. Besides, the GFP response, % of DMSO in assay [4] was 106% (inactive); in assay [5], 123% (inactive); in assay [5] (setting [6]) it was 125%; in assay [5] (setting [7]), 120%.

For the compound `Cc1ccc(S(=O)(=O)CC#CCOC(=O)c2ccc([N+](=O)[O-])cc2)cc1`, the GFP response vs DMSO in assay [1] was 105% (inactive); in assay [1] (setting [6]), 107%; in assay [1] (setting [7]), 103%; in assay [3] it was 105% (inactive). Besides, the values for the GFP response relative to DMSO in assay [2], in assay [2] (setting [8]) and in assay [2] (setting [9]) were 140% (inactive), 132% and 148%, respectively. For the same compound, the GFP response, % of DMSO is 111% (inactive) in assay [4], 97.2% (inactive) in assay [5], 100% in assay [5] (setting [6]) and 90.8% in assay [5] (setting [7]).

Turning to `O=C(NN1C(=O)/C(=C\c2ccc(O)c([N+](=O)[O-])c2)SC1=S)c1ccccc1Cl`, the GFP response vs DMSO in assay [1] is 97.4% (inactive); in assay [1] (setting [6]) it was 95.9%; in assay [1] (setting [7]) it was 95.8%; in assay [3], 123% (inactive). The GFP response relative to DMSO in assay [2] was 126% (inactive); in assay [2] (setting [8]) it was 106%; in assay [2] (setting [9]), 129%. In addition, the GFP response, % of DMSO in assay [4] is 69.8% (inactive); in assay [5], 107% (inactive); in assay [5] (setting [6]), 99.1%; in assay [5] (setting [7]), 106%.

Take `O=C(CSc1nnc(C2COc3ccccc3O2)o1)N1CCCC1` (stereo unspecified): the GFP response vs DMSO is 97.8% (inactive) in assay [1], 98.6% in assay [1] (setting [6]), 98.7% in assay [1] (setting [7]) and 98.8% (inactive) in assay [3]. Moreover, the values for the GFP response relative to DMSO in assay [2], in assay [2] (setting [8]) and in assay [2] (setting [9]) were 94.9% (inactive), 98.2% and 95.1%, respectively. Moreover, the GFP response, % of DMSO in assay [4] was 103% (inactive); in assay [5], 112% (inactive); in assay [5] (setting [6]), 111%; in assay [5] (setting [7]) it was 112%.

Consider `CSc1ccc(/C=C/C(=O)c2ccc(NC(C)=O)cc2)cc1`, for which the GFP response vs DMSO in assay [1] was 111% (inactive); in assay [1] (setting [6]), 93.2%; in assay [1] (setting [7]), 94.5%; in assay [3] it was 101% (inactive). The GFP response relative to DMSO is 111% (inactive) in assay [2], 104% in assay [2] (setting [8]) and 113% in assay [2] (setting [9]). Also, the GFP response, % of DMSO in assay [4] was 97.5% (inactive); in assay [5], 91.5% (inactive); in assay [5] (setting [6]), 90.2%; in assay [5] (setting [7]), 82.1%.

For the compound `O=C(c1ccccc1)c1ccccc1N1C(=O)C=CC1=O`, the GFP response vs DMSO in assay [1] is 90.5% (inactive); in assay [1] (setting [6]), 61.6%; in assay [1] (setting [7]), 81.2%; in assay [3], 156% (inactive). The GFP response relative to DMSO was 266% (active) in assay [2], 156% in assay [2] (setting [8]) and 263% in assay [2] (setting [9]). The GFP response, % of DMSO was 129% (inactive) in assay [4], 86% (inactive) in assay [5], 95.2% in assay [5] (setting [6]) and 71.8% in assay [5] (setting [7]).

With `CS(=O)(=O)Nc1cccc(C2=NN(S(C)(=O)=O)C(c3ccc4c(c3)OCO4)C2)c1` (stereo unspecified), the GFP response vs DMSO in assay [1] is 97.2% (inactive); in assay [1] (setting [6]), 98.9%; in assay [1] (setting [7]), 98.7%; in assay [3], 102% (inactive). Besides, the GFP response relative to DMSO in assay [2] was 99.2% (inactive); in assay [2] (setting [8]), 99.2%; in assay [2] (setting [9]), 98.3%. Further, the GFP response, % of DMSO in assay [4] is 99.5% (inactive); in assay [5] it was 103% (inactive); in assay [5] (setting [6]), 103%; in assay [5] (setting [7]) it was 103%.

On to `CC(=O)c1ccc(Sc2ccccn2)c([N+](=O)[O-])c1`, for which the GFP response vs DMSO in assay [1] is 98.4% (inactive); in assay [1] (setting [6]), 99.4%; in assay [1] (setting [7]), 95.8%; in assay [3], 102% (inactive). The results for the GFP response relative to DMSO in assay [2], in assay [2] (setting [8]) and in assay [2] (setting [9]) were 99.2% (inactive), 99.2% and 97.2%, respectively. In addition, the GFP response, % of DMSO in assay [4] was 93.1% (inactive); in assay [5] it was 101% (inactive); in assay [5] (setting [6]), 103%; in assay [5] (setting [7]) it was 99.7%.

Take `COc1cc(NC(=O)c2cc3ccccc3o2)ccc1NC(=O)c1ccco1`: the GFP response vs DMSO was 99% (inactive) in assay [1], 97.9% in assay [1] (setting [6]), 98.9% in assay [1] (setting [7]) and 102% (inactive) in assay [3]. In addition, the results for the GFP response relative to DMSO in assay [2], in assay [2] (setting [8]) and in assay [2] (setting [9]) were 96.7% (inactive), 97.6% and 96.1%, respectively. Moreover, the GFP response, % of DMSO is 94.1% (inactive) in assay [4], 104% (inactive) in assay [5], 105% in assay [5] (setting [6]) and 103% in assay [5] (setting [7]).

The values are drawn from PubChem BioAssay.
